Tests used:
Conditions in all cases: stereoisomer not certain
OR51J1 (Homo sapiens) = target: T1, OR51J1 (Homo sapiens) (UniProt Q9H342)
T1 sequence (whole entry): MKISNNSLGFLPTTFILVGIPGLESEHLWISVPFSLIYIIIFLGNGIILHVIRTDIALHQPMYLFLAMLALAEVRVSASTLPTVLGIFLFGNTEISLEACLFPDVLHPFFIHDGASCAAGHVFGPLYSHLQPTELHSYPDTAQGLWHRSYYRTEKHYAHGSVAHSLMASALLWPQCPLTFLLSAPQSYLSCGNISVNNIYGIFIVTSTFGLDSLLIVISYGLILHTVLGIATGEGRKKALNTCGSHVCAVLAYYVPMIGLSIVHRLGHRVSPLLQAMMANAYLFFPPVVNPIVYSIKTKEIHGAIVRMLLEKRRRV
Procedure, shortened: (§1)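 Assay methods differ from source to source, frequently being transient luciferase assays in mammalian cell lines. For each receptor–molecule pair, the label responsive (active) applies when the original authors judged the measured signal statistically different from baseline, and non-responsive (inactive) applies otherwise.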

OR51L1 (Homo sapiens) = target: T2, OR51L1 (Homo sapiens) (UniProt Q8NGJ5)
T2 sequence (whole entry): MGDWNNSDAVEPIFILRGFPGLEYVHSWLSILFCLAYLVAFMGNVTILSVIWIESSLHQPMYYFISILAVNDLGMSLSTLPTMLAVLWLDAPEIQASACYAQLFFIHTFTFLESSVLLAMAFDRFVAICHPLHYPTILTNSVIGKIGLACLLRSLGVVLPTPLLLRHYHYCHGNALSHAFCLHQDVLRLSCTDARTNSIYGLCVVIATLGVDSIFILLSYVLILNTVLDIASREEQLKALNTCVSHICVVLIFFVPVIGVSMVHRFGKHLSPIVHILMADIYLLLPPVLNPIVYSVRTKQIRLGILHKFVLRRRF
Procedure, shortened: as §1

OR51M1 (Homo sapiens) = target: T3, OR51M1 (Homo sapiens) (UniProt Q9H341)
T3 sequence (whole entry): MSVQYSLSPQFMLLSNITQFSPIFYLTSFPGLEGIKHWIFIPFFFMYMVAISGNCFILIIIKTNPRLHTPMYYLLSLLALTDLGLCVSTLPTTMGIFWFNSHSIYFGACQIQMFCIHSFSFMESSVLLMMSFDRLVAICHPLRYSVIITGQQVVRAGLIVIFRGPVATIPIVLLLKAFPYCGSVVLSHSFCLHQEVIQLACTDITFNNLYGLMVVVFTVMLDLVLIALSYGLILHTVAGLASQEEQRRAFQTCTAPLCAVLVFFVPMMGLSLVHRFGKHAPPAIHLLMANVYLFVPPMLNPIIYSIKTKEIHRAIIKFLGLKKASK
Procedure, shortened: as §1

OR51Q1 (Homo sapiens) = target: T4, OR51Q1 (Homo sapiens) (UniProt Q8NH59)
T4 sequence (whole entry): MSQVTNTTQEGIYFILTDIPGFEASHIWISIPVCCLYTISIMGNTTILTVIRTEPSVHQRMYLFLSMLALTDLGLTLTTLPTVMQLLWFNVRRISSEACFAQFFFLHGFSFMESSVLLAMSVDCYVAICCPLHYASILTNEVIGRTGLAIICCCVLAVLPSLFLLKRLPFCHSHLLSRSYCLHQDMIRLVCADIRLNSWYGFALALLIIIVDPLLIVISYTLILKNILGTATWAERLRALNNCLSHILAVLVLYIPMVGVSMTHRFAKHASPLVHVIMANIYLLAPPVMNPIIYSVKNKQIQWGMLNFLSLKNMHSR
Procedure, shortened: as §1

OR51S1 (Homo sapiens) = target: T5, OR51S1 (Homo sapiens) (UniProt Q8NGJ8)
T5 sequence (whole entry): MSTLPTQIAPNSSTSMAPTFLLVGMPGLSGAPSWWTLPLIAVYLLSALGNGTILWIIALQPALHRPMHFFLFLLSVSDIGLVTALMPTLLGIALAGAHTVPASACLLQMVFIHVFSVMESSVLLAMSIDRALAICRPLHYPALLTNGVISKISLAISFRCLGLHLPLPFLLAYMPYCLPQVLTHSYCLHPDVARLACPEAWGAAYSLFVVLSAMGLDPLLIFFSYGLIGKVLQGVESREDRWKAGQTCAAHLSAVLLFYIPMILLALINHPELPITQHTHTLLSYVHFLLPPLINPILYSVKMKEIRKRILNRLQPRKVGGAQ
Procedure, shortened: as §1

OR51T1 (Homo sapiens) = target: T6, OR51T1 (Homo sapiens) (UniProt Q8NGJ9)
T6 sequence (whole entry): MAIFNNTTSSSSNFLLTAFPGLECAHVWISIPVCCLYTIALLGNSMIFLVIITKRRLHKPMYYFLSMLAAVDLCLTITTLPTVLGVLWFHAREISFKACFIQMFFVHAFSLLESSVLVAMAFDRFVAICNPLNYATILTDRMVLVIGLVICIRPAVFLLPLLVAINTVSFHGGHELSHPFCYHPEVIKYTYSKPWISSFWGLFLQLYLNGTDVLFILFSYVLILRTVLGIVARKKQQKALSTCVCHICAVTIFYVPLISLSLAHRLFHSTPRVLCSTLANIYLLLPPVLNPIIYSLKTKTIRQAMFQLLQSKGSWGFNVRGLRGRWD
Procedure, shortened: as §1

OR51V1 (Homo sapiens) = target: T7, OR51V1 (Homo sapiens) (UniProt Q9H2C8)
T7 sequence (whole entry): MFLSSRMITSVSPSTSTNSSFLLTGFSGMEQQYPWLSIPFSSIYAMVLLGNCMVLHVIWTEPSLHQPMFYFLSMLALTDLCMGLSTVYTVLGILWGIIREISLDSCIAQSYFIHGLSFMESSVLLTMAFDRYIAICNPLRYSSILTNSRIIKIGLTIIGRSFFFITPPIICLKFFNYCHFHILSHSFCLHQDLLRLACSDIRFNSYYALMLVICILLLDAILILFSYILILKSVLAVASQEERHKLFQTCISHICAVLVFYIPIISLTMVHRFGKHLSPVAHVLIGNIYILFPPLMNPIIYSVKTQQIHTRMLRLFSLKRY
Procedure, shortened: as §1

OR52A1 (Homo sapiens) = target: T8, OR52A1 (Homo sapiens) (UniProt Q9UKL2)
T8 sequence (whole entry): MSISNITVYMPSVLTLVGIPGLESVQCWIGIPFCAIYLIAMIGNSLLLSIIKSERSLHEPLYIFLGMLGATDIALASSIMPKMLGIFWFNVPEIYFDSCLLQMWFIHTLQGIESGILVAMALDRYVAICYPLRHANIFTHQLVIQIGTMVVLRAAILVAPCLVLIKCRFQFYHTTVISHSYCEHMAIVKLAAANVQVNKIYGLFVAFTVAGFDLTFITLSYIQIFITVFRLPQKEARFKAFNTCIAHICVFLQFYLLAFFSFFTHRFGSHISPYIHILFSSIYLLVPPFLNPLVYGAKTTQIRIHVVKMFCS
Procedure, shortened: as §1

OR52A4P (Homo sapiens) = target: T9, OR52A4P (Homo sapiens) (UniProt A6NMU1)
T9 sequence (whole entry): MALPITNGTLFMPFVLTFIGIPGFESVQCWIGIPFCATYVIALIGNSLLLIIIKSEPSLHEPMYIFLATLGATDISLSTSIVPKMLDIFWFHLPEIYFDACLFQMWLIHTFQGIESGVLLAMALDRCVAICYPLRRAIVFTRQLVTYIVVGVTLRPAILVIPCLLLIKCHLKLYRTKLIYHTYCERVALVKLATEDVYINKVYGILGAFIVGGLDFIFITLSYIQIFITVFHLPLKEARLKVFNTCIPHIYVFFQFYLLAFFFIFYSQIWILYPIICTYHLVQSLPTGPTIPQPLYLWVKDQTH
Procedure, shortened: as §1

Measured: odorant receptor agonist call

CCCCCC(=O)C(C)C(C)=O (centres undefined)
inactive: all assays above

Reference: the M2OR odorant receptor database
